# Screens as filed in PubChem BioAssay.
# Only some compounds are listed: those with a hit (about 3.7% of all), similar ones and a draw of the others.
# MC4R barr agon: MC4R agonists recruiting beta-arrestin, primary screen, cell-based, luminescence, agonist arm of biased-ligand search | activation, % at 8.9 µM | U2OS MC4R beta-arrestin complementation; percent of melanotan II response, DMSO zero | AID 540308, 2011 | 360,000 compounds, 0.98% hits | Melanocortin receptor 4 (Homo sapiens), P32245;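 active means activation above a per-plate cutoff, the mean activation of sample wells on that plate plus 3 SD, cut at about 8% in these data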
# Target sequence (P32245 whole entry, looked up): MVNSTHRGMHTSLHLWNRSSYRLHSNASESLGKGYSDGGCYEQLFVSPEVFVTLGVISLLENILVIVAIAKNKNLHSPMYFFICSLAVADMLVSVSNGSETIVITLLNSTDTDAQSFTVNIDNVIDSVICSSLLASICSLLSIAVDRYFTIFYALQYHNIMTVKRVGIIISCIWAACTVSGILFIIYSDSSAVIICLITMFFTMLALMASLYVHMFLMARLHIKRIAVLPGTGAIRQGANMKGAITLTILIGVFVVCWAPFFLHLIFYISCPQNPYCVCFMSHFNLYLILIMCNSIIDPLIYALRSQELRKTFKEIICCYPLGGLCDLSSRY
# Exocytosis inh: LAMP-1 surface exposure blockers, TALL-104 cells – cell-based, flow cytometry, MLPCN library, primary screen; TALL-104 LAMP-1 surface exposure; cells stimulated with thapsigargin and PMA; inhibition, % at 10 µM; 360,000 compounds, 0.66% hits; AID 651702, 2012;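 active means inhibition above about 55%, limit read from the data; inconclusive means no clear call, values can overlap the other calls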
# MC4R antag cAMP: MC4R antagonists of cAMP signaling, primary screen, cell-based, TR-FRET, antagonist arm of biased-ligand search | MC4R-expressing cells, MTII-stimulated cAMP, LANCE TR-FRET | 360,000 compounds, 0.48% hits | Melanocortin receptor 4 (Homo sapiens), P32245 | AID 540295, 2011 | inhibition, % at 6.5 µM;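 active means inhibition above its plate's cutoff, the mean of tested wells on that plate plus 3 SD, cut at about 29% in these data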
#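 Assay system: U2OS-MC4R stable cell line; Also added: Melanotan II; Technique: Eu-cAMP/anti-cAMP TR-FRET, emission 671 nm; Times: 30-min compound, 1-h challenge, 1-h detection, room temperature.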
# Myeloid diff 2: induction of myeloid progenitor differentiation, primary screen, cell-based, flow cytometry, MLPCN library | 360,000 compounds, 1% hits | ER-HoxA9 myeloid progenitors, lysozyme-GFP differentiation | calls only at 10 µM;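 active means normalized GFP-positive differentiation at or above the plate's own cutoff, the solvent-only control mean plus 3 SD; inconclusive means no clear call, values can overlap the other calls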;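 further: cells exposed to compound for four days before flow analysis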
# EBI2 block: EBI2 receptor antagonists, beta-arrestin recruitment, primary screen, cell-based, luminescence, 7a,25-OHC stimulation, uHTS; G-protein coupled receptor 183 (Homo sapiens), P32249; 7a,25-OHC stimulated; inhibition, % at 5 µM; 360,000 compounds, 0.81% hits; in the data active means inhibition above about 38%;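 further: enzyme fragment complementation signal reports receptor beta-arrestin coupling in cells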
# EBI2 antag conf: EBI2 antagonist hit retest, beta-arrestin, confirmation, cell-based, single concentration, luminescence, 7a,25-OHC stimulation. 2,400 compounds, 29% hits. 7a,25-OHC antagonism. AID 651997, 2013. shares compounds with EBI2 block. inhibition, % at 5 µM;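 active means inhibition of at least 50%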
# EBI2 ag: EBI2 agonist activity of antagonist hits, confirmation, counter-screen for EBI2 antagonist project, cell-based, single concentration, agonist mode, luminescence | shares compounds with EBI2 block | EBI2-expressing cells, 60 min; 0% vehicle, 100% 7α,25-dihydroxycholesterol control | activation, % at 5 µM | 2,400 tested, under 10 active;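 active means activation of at least 50%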
# bGal counter: E. coli beta-galactosidase enzyme inhibition, confirmation, counter-screen for EBI2 antagonist project, biochemical, luminescence, single concentration; inhibition, % at 5 µM; 2,400 compounds, 1% hits; purified beta-galactosidase, luminescent Galacton Star, 15 min; shares compounds with EBI2 block;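 active means replicate-average signal at least 3 plate SD below neutral wells, shown as high inhibition, flagging enzyme-inhibiting false positives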;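 further: higher means stronger loss of beta-gal luminescence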
# Numbers stand for hits; - = inactive; ? = inconclusive; . = no result given; ! = not confirmed by another sample.
SMILES,MC4R barr agon,Exocytosis inh,MC4R antag cAMP,Myeloid diff 2,EBI2 block,EBI2 antag conf,EBI2 ag,bGal counter
O=C(/C=C/c1ccc(OCCCF)cc1)NCc1ccc(Cl)c(Cl)c1,8.9,-,-,-,44,-,-,-
COc1ccccc1NC(=O)Nc1nc(CC(=O)N2CCN(c3ccccc3OC)CC2)cs1,-,-,-,-,-,.,.,.
CCC1Nc2ncnc(N3CCN(c4ccccn4)CC3)c2N(Cc2ccc(Br)cc2)C1=O (stereo not given),-,-,-,-,87.2,80.3,-,76.6
O=C(c1ccc2ccccc2c1)N1CCN(Cc2ccccc2)CC1,-,-,-,-,90,77,-,-
COc1ccc(OC2CCN(C(=O)Nc3ccc(C)cc3)CC2)cc1,-,-,-,-,82.9,61.3,-,-
O=C(c1ccc(F)cc1)N1CCN(Cc2ccccc2)CC1,-,-,-,-,-,.,.,.
O=C(c1ccco1)N1CCc2[nH]nc(-c3ccc(Cl)cc3)c2C1,-,-,-,-,41,-,-,-
O=C(CN1CCN(C(C(=O)Nc2ccc(Cl)cc2C(F)(F)F)c2ccccc2)CC1)NC1CC1 (stereo not given),-,-,-,-,-,.,.,.
CCCCn1nnnc1C(c1cc2ccccc2o1)N1CCN(c2ncccc2C#N)CC1 (stereo not given),.,-,.,-,48,-,-,-
Cc1ccc(NC2=CC(=O)CC(c3ccc(Cl)cc3)C2)cc1 (stereo not given),-,-,-,-,82,79,-,-
O=C(CSc1ncn[nH]1)NCc1ccc(Cl)cc1,-,-,-,-,-,.,.,.
Cc1ccc(C)c(OCCC(=O)N2CCN(S(=O)(=O)c3cc(F)ccc3F)CC2)c1,-,-,-,-,46,-,-,-
C=CCN(C(=O)C1CSC2(C)CCC(=O)N12)c1nc(-c2ccccc2)cs1 (stereo not given),-,-,-,-,48,64,-,-
Cn1cc(C(=O)c2ccc(Cl)cc2)cc1-c1nc2ccccc2n1C,-,-,-,-,63.6,-,-,-
Cc1ccc(NC(=O)N2CCC(c3ccccc3)C2)cc1C (stereo not given),-,-,-,-,73,63,-,-
N#Cc1ccc(S(=O)(=O)N2CCN(Cc3cccs3)CC2)cc1,-,-,-,-,-,.,.,.
N#Cc1cnn(-c2ccccc2)c1NC(=O)c1ccccc1F,-,-,-,-,-,.,.,.
CCOc1ccc(Nc2oc(-c3cccc(Cl)c3)nc2C#N)cc1,-,-,-,-,-,.,.,.
O=C1CC(C(=O)N2CCN(S(=O)(=O)c3cccc(F)c3)CC2)CN1Cc1ccccc1Cl (stereo not given),-,-,-,-,61.7,-,-,-
O=C(CSc1ccc2nnc(-c3ccccn3)n2n1)Nc1ccccc1,-,-,-,-,55,-,-,-
CSCCC(c1nnnn1-c1c(C)cccc1C)N1CCN(C/C=C/c2ccccc2)CC1 (stereo not given),.,-,.,-,52.7,-,-,-
O=C(c1ccccc1)N1CCN(Cc2ccc3c(c2)OCO3)CC1,-,-,-,-,-,.,.,.
Cc1cccc(NC(=O)C2CCN(C(=O)c3ccc(F)cc3)CC2)n1,-,-,-,-,-,.,.,.
O=C1c2ccccc2/C(=C\C#Cc2ccccn2)N1c1ccccc1,-,-,-,-,-,.,.,.
CC1=NN(c2ccc(Cl)cc2)C(=O)C1C(c1ccccc1O)c1c(C)[nH]n(-c2ccc(Cl)cc2)c1=O (stereo not given),-,-,-,-,64.7,-,-,-
SMILES,MC4R barr agon,Exocytosis inh,MC4R antag cAMP,Myeloid diff 2,EBI2 block,EBI2 antag conf,EBI2 ag,bGal counter
O=C(O)/C(=C\c1ccc2ccccc2c1)c1cccc2ccccc12,-,-,-,-,-,.,.,.
Cc1nn(-c2ccccc2)c(C)c1/C=N/NC(=O)c1cc(-c2ccc(Br)s2)[nH]n1,-,-,-,?,59,-,-,-
CCOc1ccc(C(CN2CCOCC2)C(C)=O)cc1OC (stereo not given),.,-,.,?,-,.,.,.
CC(=O)N1c2ccc(F)c(F)c2C[C@H]1C,-,-,-,-,-,.,.,.
O=C1C(Cc2ccccc2)Nc2ncnc(N3CCCCC3)c2N1Cc1ccc(Br)cc1 (stereo not given),-,-,-,-,63.2!,-,-,35.8
Cc1ccc(OCC(=O)N2CCN(S(=O)(=O)c3ccc4c(c3)OCCO4)CC2)c(C)c1,-,-,-,-,70,53,-,-
COc1ccc(OC)c(N(C(=O)c2snc(C(N)=O)c2N)C(C(=O)NCc2ccccc2)c2ccc(O)cc2)c1 (stereo not given),-,-,-,-,-,.,.,.
COc1ncc(-c2ccc(N3C(c4ccc([N+](=O)[O-])cc4)=Cc4ccccc4C3CC(C)=O)cc2)cn1 (stereo not given),.,-,.,-,-,.,.,.
COc1ccc(C(c2nnnn2-c2ccc3c(c2)OCCO3)N2CCN(C/C=C/c3ccccc3)CC2)cc1 (stereo not given),.,-,.,-,60,-,-,-
CCc1cc(-c2nc(N)ncc2-c2ccc(Br)cc2)c(O)cc1OC,-,-,-,-,76.7,-,-,-
Cc1ccc(/C=N/NC(=O)CSCc2ccc(Cl)cc2)cc1,-,-,-,-,62,-,-,-
Clc1cccc(Nc2nc(-c3ccncc3)cs2)c1,-,-,-,-,52,-,-,-
O=C(COc1ccccc1)Nc1ccccc1F,-,-,-,-,-,.,.,.
CC(C)(C)C1=CC(=Nc2ccccc2N)C=C(C(C)(C)C)C1=O,-,-,-,-,-,.,.,.
Cc1ccc(OCC(=O)N2CCN(c3nnc(-c4ccc(C)cc4)c4ccccc34)CC2)cc1,-,-,-,-,87,84,-,-
CC(C)c1ccc(CC(=O)N2CCC2(C)C(=O)NS(=O)(=O)c2cccc(OC(F)F)c2)cc1 (stereo not given),-,-,-,-,-,.,.,.
CCOc1ccc(-n2c(=S)sc3c(=O)n(-c4ccccc4)c(SC)nc32)cc1,-,-,-,-,-,.,.,.
